This is an account of results in ChEMBL document CHEMBL1154647, “Synthesis, spectral characterization and biological evaluation of phosphorylated derivatives of galanthamine” (Eur J Med Chem, 2010).

For test [1], the system named is Brain. Briefly: Antioxidant activity in Wistar rat brain assessed as inhibition of lipid peroxidation. The test is classed as functional, tissue-based.
In test [2] the test system is Brain. The test can be described thus: Antioxidant activity in Wistar rat brain assessed as reduction in glutathione content. The class given is functional, tissue-based. In a few lines: (§1)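 Wistar rat brain was homogenised 1:40 (w/v) in 0.1 M phosphate buffer, pH 7.4, with 1 mM EDTA. Total glutathione (GSH + GSSG) and reduced GSH were assayed spectrophotometrically from optical density, using net rate against a standard-curve slope and intercept, times a dilution factor. Homogenate protein was measured by the Lowry method.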

A short description of test [3]: Inhibition of superoxide dismutase in Wistar rat brain. The test is classed as tissue-based.
A further test addresses T1, Catalase (Rattus norvegicus, UniProt P04762).
T1 sequence (P04762 whole entry): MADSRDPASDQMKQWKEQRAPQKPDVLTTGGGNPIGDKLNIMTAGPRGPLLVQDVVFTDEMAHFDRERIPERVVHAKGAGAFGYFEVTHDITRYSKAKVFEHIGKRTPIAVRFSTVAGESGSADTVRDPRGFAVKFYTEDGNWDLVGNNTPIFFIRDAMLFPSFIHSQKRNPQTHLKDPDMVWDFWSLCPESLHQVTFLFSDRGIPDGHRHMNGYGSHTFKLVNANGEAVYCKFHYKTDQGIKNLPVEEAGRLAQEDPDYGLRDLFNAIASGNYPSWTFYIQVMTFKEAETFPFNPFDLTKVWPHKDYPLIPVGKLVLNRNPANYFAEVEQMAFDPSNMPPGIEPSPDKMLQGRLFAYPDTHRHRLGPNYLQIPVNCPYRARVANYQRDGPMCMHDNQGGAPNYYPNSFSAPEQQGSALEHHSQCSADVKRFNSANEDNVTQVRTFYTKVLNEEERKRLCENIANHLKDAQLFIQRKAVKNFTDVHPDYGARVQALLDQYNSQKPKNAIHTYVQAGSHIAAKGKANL
Briefly: Inhibition of catalase in Wistar rat brain.

In test [4] the test system is Staphylococcus aureus. The test can be described thus: Antibacterial activity against Staphylococcus aureus after 18 hrs. The test is classed as functional.
For test [5], the system named is Klebsiella pneumoniae. Briefly: Antibacterial activity against Klebsiella pneumoniae after 18 hrs. The test is classed as functional.
Test [6] deals with Bacillus subtilis. Briefly: Antibacterial activity against Bacillus subtilis after 18 hrs. The class given is functional.
Test [7] has as its system Escherichia coli. The test can be described thus: Antibacterial activity against Escherichia coli after 18 hrs. The class given is functional.
Test [8] deals with Brain. The test can be described thus: Antioxidant activity in Wistar rat brain assessed as superoxide dismutase content. The test is classed as functional.
The subject of test [9] is Brain. Briefly: Antioxidant activity in Wistar rat brain assessed as catalase content. The test is classed as functional.
For test [10], the system named is Brain. Briefly: Antioxidant activity in Wistar rat brain assessed as lipid peroxidation. The test is classed as functional, tissue-based.
Test [11] deals with Brain. The test can be described thus: Antioxidant activity in Wistar rat brain assessed as glutathione content. The test is classed as functional. In a few lines:
as §1

For test [12], the system named is Klebsiella pneumoniae. The test can be described thus: Antibacterial activity against Klebsiella pneumoniae at 1 mg/mL after 18 hrs by disc diffusion assay. The class given is functional. The note with it: read-out: IZ. In a few lines: (§2)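 Bacteria were grown in nutrient broth at 37 °C for 18 h on a rotary shaker at 150 rpm. Compounds were dissolved in DMF. Nutrient agar plates were dried at 35–36 °C for about 30 min, and test strains were spread on the surface. Discs were applied, and plates were inverted and incubated at 37 °C. A DMF blank was run.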
In general terms: In agar diffusion tests the substance spreads into inoculated agar from a disc or well.

The subject of test [13] is Staphylococcus aureus. Briefly: Antibacterial activity against Staphylococcus aureus at 1 mg/mL after 18 hrs by disc diffusion assay. The class given is functional. The note with it: read-out: IZ. In outline:
as §2

The test system of test [14] is Bacillus subtilis. The test can be described thus: Antibacterial activity against Bacillus subtilis at 1 mg/mL after 18 hrs by disc diffusion assay. The test is classed as functional. The note with it: read-out: IZ. In a few lines: as §2
The subject of test [15] is Escherichia coli. Briefly: Antibacterial activity against Escherichia coli at 1 mg/mL after 18 hrs by disc diffusion assay. The test is classed as functional. The note with it: read-out: IZ. In outline: as §2
The test system of test [16] is Klebsiella pneumoniae. The test can be described thus: Antibacterial activity against Klebsiella pneumoniae at 2 mg/mL after 18 hrs by disc diffusion assay. The test is classed as functional. The note with it: read-out: IZ. In a few lines: as §2
For test [17], the system named is Staphylococcus aureus. Briefly: Antibacterial activity against Staphylococcus aureus at 2 mg/mL after 18 hrs by disc diffusion assay. The class given is functional. The note with it: read-out: IZ. In a few lines: as §2
For test [18], the system named is Bacillus subtilis. The test can be described thus: Antibacterial activity against Bacillus subtilis at 2 mg/mL after 18 hrs by disc diffusion assay. The note with it: read-out: IZ. The class given is functional. In outline:
as §2

Test [19] relates to Escherichia coli. The test can be described thus: Antibacterial activity against Escherichia coli at 2 mg/mL after 18 hrs by disc diffusion assay. The test is classed as functional. The note with it: read-out: IZ. In outline:
as §2

≈ marks a conversion by molar mass, not a printed value.

As usually defined, the EC50 is the concentration needed to bring the measured effect to its halfway point. The term MIC denotes the lowest concentration found to suppress growth. Read a high MIC as a need for much substance. Regarding `COc1ccc2c3c1O[C@H]1C[C@@H](OP(=O)(OCCO)N(CCCl)CCCl)C=C[C@@]31CCN(C)C2` (stereo partly specified), the EC50 in the test on Brain [1] amounted to 2.87 µg/mL (≈ 5.36 µM); in the test on Brain [2], 2.02 µg/mL (≈ 3.77 µM); in test [3], 1.98 µg/mL (≈ 3.7 µM); at Catalase, 2.21 µg/mL (≈ 4.13 µM). Also, the MIC against Staphylococcus aureus [4] stood at 0.42 µg/mL (≈ 0.784 µM); against Klebsiella pneumoniae [5], 0.57 µg/mL (≈ 1.06 µM); with Bacillus subtilis [6], 0.28 µg/mL (≈ 0.523 µM); in the test with Escherichia coli [7], 0.5 µg/mL (≈ 0.934 µM). The Activity turned out to be 29.02 µg/mL in the test on Brain [8], 291.27 µg/mL in the test on Brain [9], 68.2 µg/mL with Brain [10] and 4.67 µg/mL in the test with Brain [11]. Moreover, the zone of inhibition at 1000 µg/mL was found to be 1.65 mm in the test with Klebsiella pneumoniae [12], 3.03 mm in the test on Staphylococcus aureus [13], 1.63 mm with Bacillus subtilis [14] and 1.57 mm in the test with Escherichia coli [15]. The zone of inhibition at 2000 µg/mL was 4.76 mm with Klebsiella pneumoniae [16], 5.02 mm in the test with Staphylococcus aureus [17], 4.89 mm in the test on Bacillus subtilis [18] and 3.18 mm with Escherichia coli [19].
Turning to `O=C(N[C@H](CO)[C@H](O)c1ccc([N+](=O)[O-])cc1)C(Cl)Cl` [CHLORAMPHENICOL], the MIC with Staphylococcus aureus [4] was 0.2 µg/mL (≈ 0.619 µM); with Klebsiella pneumoniae [5] it was 0.13 µg/mL (≈ 0.402 µM); against Bacillus subtilis [6] it was 0.15 µg/mL (≈ 0.464 µM); in the test with Escherichia coli [7] it was 0.25 µg/mL (≈ 0.774 µM). In addition, the zone of inhibition at 1000 µg/mL came out at 3.62 mm in the test with Klebsiella pneumoniae [12], 2.67 mm with Staphylococcus aureus [13], 1.02 mm in the test with Bacillus subtilis [14] and 2.02 mm in the test on Escherichia coli [15]. Moreover, the zone of inhibition at 2000 µg/mL with Klebsiella pneumoniae [16] was 4.02 mm; with Staphylococcus aureus [17], 3.08 mm; in the test with Bacillus subtilis [18], 2.99 mm; in the test on Escherichia coli [19], 3.27 mm.
Regarding `COc1ccc2c3c1O[C@H]1C[C@@H](OP(=O)(NCCO)N(CCCl)CCCl)C=C[C@@]31CCN(C)C2` (stereo partly specified), the EC50 in the test on Brain [1] worked out at 1.42 µg/mL (≈ 2.66 µM); in the test with Brain [2] it was 1.03 µg/mL (≈ 1.93 µM); in [3] it was 1.28 µg/mL (≈ 2.4 µM); at Catalase it was 1.52 µg/mL (≈ 2.84 µM). For the same molecule, the MIC in the test on Staphylococcus aureus [4] turned out to be 0.29 µg/mL (≈ 0.543 µM); in the test with Klebsiella pneumoniae [5], 0.15 µg/mL (≈ 0.281 µM); with Bacillus subtilis [6], 0.11 µg/mL (≈ 0.206 µM); in the test with Escherichia coli [7], 0.35 µg/mL (≈ 0.655 µM). The Activity with Brain [8] worked out at 29.86 µg/mL; in the test on Brain [9], 287.59 µg/mL; in the test on Brain [10], 72.3 µg/mL; with Brain [11], 4.73 µg/mL. In addition, the zone of inhibition at 1000 µg/mL with Klebsiella pneumoniae [12] amounted to 1.47 mm; in the test on Staphylococcus aureus [13], 1.47 mm; with Bacillus subtilis [14] it was 2.22 mm; in the test on Escherichia coli [15] it was 1.32 mm. The zone of inhibition at 2000 µg/mL with Klebsiella pneumoniae [16] was 4.45 mm; in the test on Staphylococcus aureus [17], 4.78 mm; in the test with Bacillus subtilis [18], 3.46 mm; in the test on Escherichia coli [19], 3.86 mm.
As to VITAMIN E [listing 1 of 2 here], the Activity with Brain [8] amounted to 32.3 µg/mL; with Brain [9], 403 µg/mL; with Brain [10] it was 82.8 µg/mL; with Brain [11], 43.6 µg/mL.
As for `O=C1O[C@H]([C@@H](O)CO)C(O)=C1O` [ASCORBIC ACID], the EC50 in the test on Brain [1] stood at 1.02 µg/mL (≈ 5.79 µM); in the test on Brain [2], 0.98 µg/mL (≈ 5.56 µM); in test [3], 0.99 µg/mL (≈ 5.62 µM). The figures for the Activity with Brain [9], with Brain [10] and with Brain [11] were 385.46 µg/mL, 88.1 µg/mL and 31.34 µg/mL, respectively.
For VITAMIN E [listing 2 of 2 here], the EC50 with Brain [1] stood at 1.22 µg/mL; in the test on Brain [2], 0.99 µg/mL; in test [3] it was 1.03 µg/mL; on Catalase it was 1.48 µg/mL.
